In paper PMC4316201 (Gastroenterology, 2014):

How the values were obtained:
human beings [1] = details: cited from earlier work
[2] = Plasma total GLP-2 concentration after subcutaneous GLP-2; format: in vivo, human beings; details: 1500 μg of GLP-2 subcutaneously
Method in brief: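 Plasma total GLP-2 was measured during the study A visits in healthy men (randomized, single-blind crossover, visits 4 weeks apart). After an overnight fast, subjects received nasoduodenal formula feeding under a pancreatic clamp, then a single subcutaneous GLP-2 dose (1500 ug) or placebo at 9 AM. Sampling continued over the kinetic study.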

healthy men [3] = format: in vivo, human beings; details: study B
Method in brief: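 Six healthy men were studied in a randomized, single-blind crossover (visits 4 weeks apart). At 7 am they drank a liquid meal containing 120,000 IU retinyl palmitate, with no food thereafter. At 2 pm (T = 0, 7 h post-meal) they received s.c. GLP-2 1500 mcg or placebo, with blood sampled for 3 h. TRL TG, retinyl palmitate and apoB-48 were measured. Incremental AUC over 0–3 h used the T = 0 concentration as baseline.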

healthy men [4] = format: in vivo, human beings; details: study A
Method in brief: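 Six healthy normoglycemic, normolipidemic men took part in a randomized, single-blind crossover (visits 4 weeks apart). After an overnight fast, liquid mixed-macronutrient formula was infused nasoduodenally for 15 h from 4 AM. A pancreatic clamp (somatostatin, insulin, glucagon, growth hormone) started at 7 AM. At 9 AM came primed constant d3-leucine for 10 h plus s.c. GLP-2 1500 ug or placebo. AUC covered the first 3 h. Multicompartmental modelling gave FCR.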

human beings [5] = details: intravenous infusion of native GLP-2, human beings; cited from earlier work
[6] = GLP-2 1500 mcg s.c. 7 h after meal, N = 6, vs placebo P = .002
[7] = GLP-2 1500 μg s.c. single dose, n = 6, vs placebo P = .03
[8] = GLP-2 1500 μg s.c., n = 6, vs placebo P = .02

N[C@@H](CC(=O)N1CCn2c(nnc2C(F)(F)F)C1)Cc1cc(F)c(F)cc1F [sitagliptin]
effect on chylomicron production in human beings (human beings [1]; acute): acutely reduces chylomicron production

exenatide
effect on chylomicron secretion in human beings (human beings [1]): reduces chylomicron secretion

glucagon-like peptide-2 [GLP-2]
GLP-2 concentration at 4 hours relative to the level at 2 hours [2]: approximately half | plasma total GLP-2 concentration compared with placebo ([2]; 2 and 4 hours after administration): significantly increased | plasma glucose concentration, GLP-2 vs placebo (healthy men [3]): no significant difference | TRL TG iAUC0-3 (healthy men [3]; [6]): 0.28 ± 0.16 mmol/L/h | TRL retinyl palmitate iAUC0-3 (healthy men [3]; [6]): 0.86 ± 0.21 µmol/L/h | chylomicron (Sf > 400) retinyl palmitate peak concentration at 60 minutes (healthy men [3]; GLP-2 1500 mcg s.c. 7 h after meal, n = 5, vs placebo P = .003): 0.38 ± 0.06 µmol/L | TRL apoB-48 iAUC0-3 (healthy men [3]; GLP-2 1500 mcg s.c. 7 h after meal, n = 6, vs placebo P = .04): 1.45 ± 1.72 mg/L/h | TRL TG peak increment (healthy men [3]; GLP-2 1500 mcg s.c. 7 h after meal, vs placebo P = .003): 0.42 ± 0.11 | TRL apoB-48 peak increment (healthy men [3]; GLP-2 1500 mcg s.c. 7 h after meal, vs placebo P = .006): 2.1 ± 0.8 | plasma TG area under the concentration curve in the first 3 hours (AUC0-3) (healthy men [4]; [7]): 3.1 ± 0.4 mmol/L/h | plasma TG peak concentration at 1 hour (healthy men [4]; [7]): 1.23 ± 0.20 mmol/L | TRL apoB-48 AUC0-3 (healthy men [4]; [8]): 19.3 ± 5.0 mg/L/h | TRL apoB-48 peak concentration 1 hour after administration (healthy men [4]; [8]): 9.5 ± 2.6 mg/L | TRL TG peak concentration at 1 hour (healthy men [4]; GLP-2 1500 μg s.c., n = 6, vs placebo P = .15): 0.79 ± 0.09 mmol/L | TRL TG AUC0-3 (healthy men [4]; GLP-2 1500 μg s.c., n = 6, vs placebo P = .24): 1.9 ± 0.2 mmol/L/h | TRL apoB-100 mean concentration for the 10-hour kinetics study (healthy men [4]; GLP-2 1500 μg s.c., n = 6, vs placebo P = .5): 74.8 ± 7.4 mg/L | TRL apoB-100 AUC0-3 (healthy men [4]; GLP-2 1500 μg s.c., n = 6, vs placebo P = .95): 216 ± 21.9 mg/L/h | mean plasma glucagon concentration (healthy men [4]; GLP-2 1500 μg s.c., pancreatic clamp, vs placebo P = .01): 143.3 ± 14.2 pg/mL | mean plasma glucose concentration (healthy men [4]; GLP-2 1500 μg s.c., pancreatic clamp, vs placebo P = .049): 8.7 ± 0.3 mmol/L | plasma FFA concentration, GLP-2 vs placebo (healthy men [4]; during kinetic study): no significant difference | plasma insulin concentration, GLP-2 vs placebo (healthy men [4]; during kinetic study): no significant difference | effect on postprandial plasma TG and free fatty acid (FFA) concentrations (human beings [5]): increase
